According to ChEMBL document CHEMBL1138061, “A thienopyridazinone-based melanin-concentrating hormone receptor 1 antagonist with potent in vivo anorectic properties” (J Med Chem, 2006):

Assays:
[1] = molecular target: T1, Melanin-concentrating hormone receptor 1 (Rattus norvegicus, UniProt P97639); assay: Binding affinity to chimeric rat/human MCH1R stably expressed in HEK293 cells; format: cell-based
Outline: (§1)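 Each value is the average of at least two replicate determinations.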

[2] = Intrinsic clearance in human liver microsomes; format: ADME, Microsome
Outline: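 Intrinsic human clearance was determined in human liver microsomes. Standard error is estimated below 10%, based on a reference compound run as a standard.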

[3] = Brain concentration in Sprague-Dawley rat at 10 mg/kg, po after 4 hours; format: ADME, organism-based; set-up: dose 10 mg/kg, route oral; conditions: read-out: Drug uptake
Outline: (§2)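 Rats dosed 10 mg kg-1 orally and 2.5 mg kg-1 iv. AUC and Cmax come from the oral dose. Brain levels were measured 1 h and 4 h after oral dosing and expressed as brain/plasma ratios at those times. Vd, clearance and t1/2 were derived from the same dosing.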

CYP2D6 = CYP2D6 (Homo sapiens, UniProt P10635); assay: Inhibition of cytochrome P450 2D6 at 5 uM; format: ADME; conditions: read-out: Activity
[4] = Brain to plasma ratio in Sprague-Dawley rat at 10 mg/kg, po and 2.5 mg/kg, iv after 1 hour; format: ADME, organism-based; outline: as §2
CYP3A4 = CYP3A4 (Homo sapiens, UniProt P08684); assay: Inhibition of cytochrome P450 3A4 at 5 uM; format: ADME; conditions: read-out: Activity
[5] = Volume of distribution in Sprague-Dawley rat at 10 mg/kg, po and 2.5 mg/kg, iv; format: ADME, organism-based; conditions: in vivo, read-out: Vdss; outline: as §2
[6] = Half life in Sprague-Dawley rat at 10 mg/kg, po and 2.5 mg/kg, iv; format: ADME, organism-based; conditions: in vivo; outline: as §2
[7] = Clearance in Sprague-Dawley rat at 10 mg/kg, po and 2.5 mg/kg, iv; format: ADME, organism-based; conditions: in vivo
[8] = molecular target: T2, Muscarinic acetylcholine receptor M1 (Homo sapiens, UniProt P11229); assay: Binding affinity to muscarinic M1R
T2 sequence (P11229 whole entry): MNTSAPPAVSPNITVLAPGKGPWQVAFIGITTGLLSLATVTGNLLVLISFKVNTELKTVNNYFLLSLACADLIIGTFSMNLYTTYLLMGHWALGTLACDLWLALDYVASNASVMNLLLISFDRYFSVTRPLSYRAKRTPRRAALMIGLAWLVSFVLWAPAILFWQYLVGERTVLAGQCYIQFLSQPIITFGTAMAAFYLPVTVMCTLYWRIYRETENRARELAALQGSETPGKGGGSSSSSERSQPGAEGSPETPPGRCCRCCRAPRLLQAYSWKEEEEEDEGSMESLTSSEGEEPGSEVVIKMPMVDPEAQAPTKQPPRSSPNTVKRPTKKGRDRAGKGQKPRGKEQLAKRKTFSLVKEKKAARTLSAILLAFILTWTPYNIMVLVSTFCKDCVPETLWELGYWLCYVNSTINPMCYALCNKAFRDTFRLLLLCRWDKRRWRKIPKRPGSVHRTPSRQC

[9] = Plasma concentration in Sprague-Dawley rats at 1 mg/kg after 14 days; format: ADME, organism-based; set-up: dose 1 mg/kg; conditions: rat
[10] = molecular target: T3, Voltage-gated inwardly rectifying potassium channel KCNH2 (Homo sapiens, UniProt Q12809); assay: Affinity for human ERG channel by patch clamp assay; format: functional
[11] = Cmax in Sprague-Dawley rat plasma at 10 mg/kg, po; format: ADME, organism-based; set-up: dose 10 mg/kg, route oral; outline: as §2
[12] = Bioavailability in Sprague-Dawley rat at 10 mg/kg, po and 2.5 mg/kg, iv; format: ADME, organism-based; conditions: in vivo
[13] = AUC in Sprague-Dawley rat at 10 mg/kg, po; format: ADME, organism-based; set-up: dose 10 mg/kg, route oral; conditions: plasma; outline: as §2
[14] = Selectivity for MCH1R over muscarinic M3R
[15] = Brain concentration in Sprague-Dawley rat at 10 mg/kg, po after 1 hour; format: ADME, organism-based; set-up: dose 10 mg/kg, route oral; conditions: read-out: Drug uptake; outline: as §2
[16] = molecular target: Muscarinic acetylcholine receptor M3 (Homo sapiens, UniProt P20309); assay: Binding affinity to muscarinic M3R
[17] = molecular target: T1, Melanin-concentrating hormone receptor 1; assay: Activity at chimeric rat/human MCH1R by accumulation of GTPgammaS; outline: as §1
[18] = Brain to plasma ratio in Sprague-Dawley rat at 10 mg/kg, po and 2.5 mg/kg, iv after 4 hours; format: ADME, organism-based; outline: as §2
[19] = Plasma concentration in Sprague-Dawley rats at 1 mg/kg after 1 day; format: ADME, organism-based; set-up: dose 1 mg/kg; conditions: rat
[20] = molecular target: Melanin-concentrating hormone receptor 1 (Rattus norvegicus) (UniProt P97639); assay: Inhibition of chimeric rat/human MCH1R at 10 uM
Outline: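 Single-concentration test at 10 µM, reported as percent inhibition of MCH1R; values averaged from at least two replicates.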

[21] = molecular target: T3, Voltage-gated inwardly rectifying potassium channel KCNH2; assay: Displacement of [3H]dofetilide from human ERG channel

T1 sequence (P97639 whole entry, looked up): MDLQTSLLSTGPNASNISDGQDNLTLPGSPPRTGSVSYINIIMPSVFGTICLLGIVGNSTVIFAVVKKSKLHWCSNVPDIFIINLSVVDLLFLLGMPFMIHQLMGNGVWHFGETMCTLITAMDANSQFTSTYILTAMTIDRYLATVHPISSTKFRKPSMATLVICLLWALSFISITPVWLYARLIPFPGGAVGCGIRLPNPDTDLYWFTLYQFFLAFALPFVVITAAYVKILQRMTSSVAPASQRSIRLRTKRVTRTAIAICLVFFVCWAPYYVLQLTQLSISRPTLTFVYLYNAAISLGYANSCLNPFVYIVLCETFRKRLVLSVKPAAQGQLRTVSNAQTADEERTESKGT
T3 sequence (Q12809 whole entry): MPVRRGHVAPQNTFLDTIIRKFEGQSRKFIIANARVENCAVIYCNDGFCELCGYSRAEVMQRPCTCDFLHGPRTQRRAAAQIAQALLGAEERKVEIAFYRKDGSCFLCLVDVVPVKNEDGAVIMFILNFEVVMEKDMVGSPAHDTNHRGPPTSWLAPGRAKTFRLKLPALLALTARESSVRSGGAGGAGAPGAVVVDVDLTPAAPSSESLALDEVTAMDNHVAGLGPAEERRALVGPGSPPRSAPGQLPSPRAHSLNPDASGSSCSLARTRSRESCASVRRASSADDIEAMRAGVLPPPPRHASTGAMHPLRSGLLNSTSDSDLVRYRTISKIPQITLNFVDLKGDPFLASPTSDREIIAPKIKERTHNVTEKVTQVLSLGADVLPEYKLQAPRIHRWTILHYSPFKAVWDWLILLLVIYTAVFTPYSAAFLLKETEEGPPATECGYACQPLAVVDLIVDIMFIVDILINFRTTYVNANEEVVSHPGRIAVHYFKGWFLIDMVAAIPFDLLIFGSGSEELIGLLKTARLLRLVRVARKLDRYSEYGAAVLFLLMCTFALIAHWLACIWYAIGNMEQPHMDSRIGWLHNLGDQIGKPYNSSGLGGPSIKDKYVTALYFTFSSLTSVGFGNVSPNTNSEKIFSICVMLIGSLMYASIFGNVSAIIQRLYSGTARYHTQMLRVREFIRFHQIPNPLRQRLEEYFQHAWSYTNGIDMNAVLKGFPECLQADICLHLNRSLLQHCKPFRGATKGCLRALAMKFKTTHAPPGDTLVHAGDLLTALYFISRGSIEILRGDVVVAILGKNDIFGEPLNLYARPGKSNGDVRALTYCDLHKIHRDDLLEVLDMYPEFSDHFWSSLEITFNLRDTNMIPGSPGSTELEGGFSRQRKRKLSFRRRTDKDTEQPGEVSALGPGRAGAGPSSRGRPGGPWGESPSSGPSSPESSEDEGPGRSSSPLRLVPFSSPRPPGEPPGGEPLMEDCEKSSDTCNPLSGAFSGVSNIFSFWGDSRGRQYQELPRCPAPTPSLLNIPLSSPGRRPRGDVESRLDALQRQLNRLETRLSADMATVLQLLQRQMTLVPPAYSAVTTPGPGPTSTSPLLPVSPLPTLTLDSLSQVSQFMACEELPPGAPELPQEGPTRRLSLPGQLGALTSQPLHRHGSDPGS
Sequence of Melanin-concentrating hormone receptor 1 (Rattus norvegicus) (P97639 whole entry): as the sequence (P97639 whole entry, looked up) above
Sequence of CYP3A4 (P08684 whole entry): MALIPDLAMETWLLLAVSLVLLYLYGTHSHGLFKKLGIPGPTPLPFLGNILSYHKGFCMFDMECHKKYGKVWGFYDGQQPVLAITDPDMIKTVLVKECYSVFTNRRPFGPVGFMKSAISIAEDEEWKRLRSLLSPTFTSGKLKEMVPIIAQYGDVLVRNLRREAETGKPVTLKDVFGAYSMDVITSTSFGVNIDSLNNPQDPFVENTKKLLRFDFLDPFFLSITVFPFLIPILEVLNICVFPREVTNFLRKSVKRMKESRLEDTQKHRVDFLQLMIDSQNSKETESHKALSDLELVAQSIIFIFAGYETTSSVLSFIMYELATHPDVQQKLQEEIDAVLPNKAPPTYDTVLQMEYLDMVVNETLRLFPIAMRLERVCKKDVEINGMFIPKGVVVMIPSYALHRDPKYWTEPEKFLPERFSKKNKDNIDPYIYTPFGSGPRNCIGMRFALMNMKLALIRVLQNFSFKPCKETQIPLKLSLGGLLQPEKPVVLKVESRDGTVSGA
Sequence of Muscarinic acetylcholine receptor M3 (P20309 whole entry): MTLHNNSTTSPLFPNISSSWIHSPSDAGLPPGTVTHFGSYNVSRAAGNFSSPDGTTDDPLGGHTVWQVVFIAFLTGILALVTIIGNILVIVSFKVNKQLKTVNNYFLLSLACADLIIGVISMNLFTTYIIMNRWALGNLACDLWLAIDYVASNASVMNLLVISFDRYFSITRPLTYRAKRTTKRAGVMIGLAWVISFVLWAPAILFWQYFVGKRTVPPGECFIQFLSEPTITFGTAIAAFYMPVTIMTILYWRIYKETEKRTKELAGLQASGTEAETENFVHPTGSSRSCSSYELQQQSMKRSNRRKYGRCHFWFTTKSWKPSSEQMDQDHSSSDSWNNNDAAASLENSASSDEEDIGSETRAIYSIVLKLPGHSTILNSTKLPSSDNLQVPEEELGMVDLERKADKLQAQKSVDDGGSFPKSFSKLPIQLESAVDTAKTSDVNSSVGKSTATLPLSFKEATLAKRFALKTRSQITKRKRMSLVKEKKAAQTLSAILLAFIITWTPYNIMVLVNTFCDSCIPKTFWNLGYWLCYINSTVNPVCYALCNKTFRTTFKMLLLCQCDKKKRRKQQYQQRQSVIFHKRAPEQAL
Sequence of CYP2D6 (P10635 whole entry): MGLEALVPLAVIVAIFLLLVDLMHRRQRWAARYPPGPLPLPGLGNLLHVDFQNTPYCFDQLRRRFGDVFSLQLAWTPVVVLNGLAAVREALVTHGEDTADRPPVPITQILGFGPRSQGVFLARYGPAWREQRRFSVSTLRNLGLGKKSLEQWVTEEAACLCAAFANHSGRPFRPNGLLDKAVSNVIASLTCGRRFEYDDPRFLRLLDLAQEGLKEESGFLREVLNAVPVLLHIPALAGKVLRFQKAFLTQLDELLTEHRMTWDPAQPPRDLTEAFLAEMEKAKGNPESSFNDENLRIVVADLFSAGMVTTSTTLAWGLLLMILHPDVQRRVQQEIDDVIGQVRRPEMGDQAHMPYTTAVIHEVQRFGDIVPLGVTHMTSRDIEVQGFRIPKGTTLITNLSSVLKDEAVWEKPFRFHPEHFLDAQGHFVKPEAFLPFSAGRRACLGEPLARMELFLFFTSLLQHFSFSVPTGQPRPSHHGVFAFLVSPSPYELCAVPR

## CN[C@@H]1CCN(c2ccc(-n3ncc4cc(-c5ccc(F)cc5)sc4c3=O)cn2)C1
[1]
  Ki: 2.5 nM
[2]
  CLint scaled: 8.2 mL/min/kg

## CCN[C@H]1CCN(c2ccc(-n3ncc4cc(-c5ccc(Cl)cc5)ccc4c3=O)cn2)C1
[1]
  Ki: 1.9 nM
[2]
  CLint scaled: 9.2 mL/min/kg

## CN(C)[C@H]1CCN(c2ccc(-n3ncc4cc(-c5ccc(C(F)(F)F)cc5)sc4c3=O)cn2)C1
[1]
  Ki: 4.4 nM
[2]
  CLint scaled: 18 mL/min/kg

## CN[C@@H]1CCN(c2ccc(-n3ncc4cc(-c5ccc(C(F)(F)F)cc5)sc4c3=O)cn2)C1
[3]
  concentration at 4 h: 1200 ng/g
[1]
  Ki: 3.3 nM
CYP2D6
  inhibition at 5 µM: < 10%
[4]
  Kp at 1 h: 1.4
CYP3A4
  inhibition at 5 µM: < 10%
[5]
  Vd: 4.1 L/kg
[6]
  half-life: 11 h
[7]
  clearance: 4.3 mL/min/kg
[8]
  Ki: 260 nM
[9]
  concentration at 336 h: 790 nM
[10]
  IC50: 1800 nM
[11]
  Cmax: 500 ng/mL
[12]
  bioavailability: 24%
[2]
  CLint scaled: 8.5 mL/min/kg
[13]
  AUC: 8400 ng·h/mL
[14]
  Selectivity ratio: 50
[15]
  concentration at 1 h: 190 ng/g
[16]
  Ki: 160 nM
[17]
  IC50: 7.7 nM
[18]
  Kp at 4 h: 3.1
[19]
  concentration at 24 h: 280 nM

## CN[C@@H]1CCN(c2ccc(-n3ncc4cc(-c5ccc(C(F)(F)F)cc5)ccc4c3=O)cn2)C1
[1]
  Ki: 10 nM
[2]
  CLint scaled: 6 mL/min/kg

## CN[C@H]1CCN(c2ccc(-n3ncc4cc(-c5ccc(C(F)(F)F)cc5)sc4c3=O)cn2)C1
[1]
  Ki: 3.1 nM

## CN[C@@H]1CCN(c2ccc(-n3ncc4cc(-c5ccc(OC)cc5)sc4c3=O)cn2)C1
[1]
  Ki: 1.3 nM
[2]
  CLint scaled: 720 mL/min/kg

## CN[C@@H]1CCN(c2ccc(-n3ncc4cc(-c5ccc(Cl)cc5)ccc4c3=O)cn2)C1
[1]
  Ki: 1.5 nM
[2]
  CLint scaled: 12 mL/min/kg

## CCc1ccc(-c2cc3cnn(-c4ccc(N5CC[C@@H](NC)C5)nc4)c(=O)c3s2)cc1
[1]
  Ki: 2.6 nM
[2]
  CLint scaled: 155 mL/min/kg

## CN(C)[C@H]1CCN(c2ccc(-n3ncc4cc(-c5ccc(Cl)cc5)ccc4c3=O)cn2)C1
[1]
  Ki: 1.1 nM
[2]
  CLint scaled: 12 mL/min/kg

## CN[C@H]1CCN(c2ccc(-n3ncc4cc(-c5ccc(OC)cc5C)ccc4c3=O)cn2)C1
[1]
  Ki: 11 nM
[2]
  CLint scaled: 8.8 mL/min/kg

## CN[C@@H]1CCN(c2ccc(-n3ncc4cc(-c5ccc(Cl)cc5)sc4c3=O)cn2)C1
[1]
  Ki: 1.9 nM
[2]
  CLint scaled: 8.4 mL/min/kg

## CN(C)[C@@H]1CCN(c2ccc(-n3ncc4cc(-c5ccc(Cl)cc5)ccc4c3=O)cn2)C1
[1]
  Ki: 1.1 nM
[2]
  CLint scaled: 21 mL/min/kg

## CN(C)[C@H]1CCN(c2ccc(-n3ncc4cc(-c5ccc(C(F)(F)F)cc5)n(C)c4c3=O)cn2)C1
[1]
  Ki: 14 nM
[2]
  CLint scaled: 48 mL/min/kg

## CN(C)[C@H]1CCN(c2ccc(-n3ncc4cc(-c5ccc(C(F)(F)F)cc5)oc4c3=O)cn2)C1
[1]
  Ki: 21 nM
[2]
  CLint scaled: 28 mL/min/kg

## CN[C@H]1CCN(c2ccc(-n3ncc4cc(-c5ccc(Cl)cc5)ccc4c3=O)cn2)C1
[3]
  concentration at 4 h: 1700 ng/g
[1]
  Ki: 1.2 nM
[4]
  Kp at 1 h: 7.8
[5]
  Vd: 14 L/kg
[6]
  half-life: 9.4 h
[7]
  clearance: 17 mL/min/kg
[11]
  Cmax: 140 ng/mL
[12]
  bioavailability: 22%
[2]
  CLint scaled: 8.9 mL/min/kg
[13]
  AUC: 2200 ng·h/mL
[15]
  concentration at 1 h: 94 ng/g
[17]
  IC50: 8.5 nM
[18]
  Kp at 4 h: 23

## O=c1c2ccc(-c3ccc(Cl)cc3)cc2cnn1-c1ccc(N2CC[C@H](N3CCCC3)C2)nc1
[1]
  Ki: 1.6 nM
[2]
  CLint scaled: 16 mL/min/kg

## CN(C)[C@H]1CCN(c2ccc(-n3ncc4cc(-c5ccc(C(F)(F)F)cc5)[se]c4c3=O)cn2)C1
[20]
  inhibition: 28%
[2]
  CLint scaled: 27 mL/min/kg

## CNC1CCN(c2ccc(NC(=O)c3ccc(-c4ccccc4)cc3)cn2)C1 (stereo not given)
[21]
  Ki: 200 nM

## CN[C@H]1CCN(c2ccc(-n3ncc4cc(-c5ccc(C(F)(F)F)cc5)ccc4c3=O)cn2)C1
[1]
  Ki: 8.4 nM
[2]
  CLint scaled: 26 mL/min/kg

## CN[C@H]1CCN(c2ccc(-n3ncc4cc(-c5ccc(F)cc5)sc4c3=O)cn2)C1
[1]
  Ki: 2 nM
[2]
  CLint scaled: 12 mL/min/kg
